Experimental data taken from ChEMBL document CHEMBL1649560, “Beta-lactamase-mediated beta-lactam resistance in Campylobacter species: prevalence of Cj0299 (bla OXA-61) and evidence for a novel beta-Lactamase in C. jejuni” (2009).
Converted amounts (≈) assume the structure as drawn.

Key:
Assay type in all cases: functional
[1] = tested on: Campylobacter jejuni; assay: Antibacterial activity against bla gene-negative and nitrocefin reaction-positive beta-lactamase harboring Campylobacter jejuni isolate P854 by NCCLS agar doubling dilution method
Method in brief: (§1)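 MICs of β-lactams by agar doubling dilution following the NCCLS (CLSI) Campylobacter Working Group procedure, with C. jejuni NCTC 11168 and C. coli NCTC 11366 as controls. Isolates were from UK poultry flocks. β-Lactamase status was set by Cj0299 PCR (281-bp amplimer) and by a nitrocefin colour change of sonicated lysate within 5 min, or within 30 min on repeat.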

[2] = tested on: Campylobacter coli; assay: Antibacterial activity against bla gene-positive and nitrocefin reaction-positive beta-lactamase harboring Campylobacter coli isolate P321 by NCCLS agar doubling dilution method; method in brief: as §1
[3] = tested on: Campylobacter jejuni; assay: Antibacterial activity against bla gene-positive and nitrocefin reaction-positive beta-lactamase harboring Campylobacter jejuni isolate P286 by NCCLS agar doubling dilution method
Method in brief: (§2)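 MICs by agar doubling dilution per the NCCLS (now CLSI) Campylobacter Working Group method. Isolates came from UK chicken flocks (feces, ceca or farm environment), 2000–2006. C. jejuni NCTC 11168 and C. coli NCTC 11366 served as control strains. The ampicillin resistance cutoff was 8 μg/ml; BSAC/CLSI Enterobacteriaceae guidelines were used for other agents.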

[4] = tested on: Campylobacter jejuni; assay: Antibacterial activity against bla gene-positive and nitrocefin reaction-negative beta-lactamase harboring Campylobacter jejuni isolate P1699 by NCCLS agar doubling dilution method; method in brief: as §1
[5] = tested on: Campylobacter jejuni; assay: Antibacterial activity against bla gene-positive and nitrocefin reaction-positive beta-lactamase harboring Campylobacter jejuni isolate P790 by NCCLS agar doubling dilution method; method in brief: as §2
[6] = tested on: Campylobacter jejuni; assay: Antibacterial activity against bla gene-positive and nitrocefin reaction-positive beta-lactamase harboring Campylobacter jejuni isolate P1093 by NCCLS agar doubling dilution method; method in brief: as §1
[7] = tested on: Campylobacter jejuni; assay: Antibacterial activity against Campylobacter jejuni isolate P338 harboring blaOXA-61::cat gene by NCCLS agar doubling dilution method
Method in brief: (§3)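 Agar doubling dilution MICs (NCCLS/CLSI Campylobacter Working Group method) against Cj0299-inactivated mutants. Mutants were made by transforming the C. jejuni isolate with pCI and selecting on Mueller-Hinton agar with 10 μg/ml chloramphenicol for 3–5 days. Chromosomal insertion was confirmed by PCR with Cj0299 and cat primers.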

[8] = tested on: Campylobacter jejuni; assay: Antibacterial activity against bla gene-positive and nitrocefin reaction-positive beta-lactamase harboring Campylobacter jejuni isolate P338 by NCCLS agar doubling dilution method; method in brief: as §2
[9] = tested on: Campylobacter jejuni; assay: Antibacterial activity against bla gene-positive and nitrocefin reaction-positive beta-lactamase harboring Campylobacter jejuni isolate P1618 by NCCLS agar doubling dilution method; method in brief: as §1
[10] = tested on: Campylobacter jejuni; assay: Antibacterial activity against bla gene-negative and nitrocefin reaction-negative beta-lactamase harboring Campylobacter jejuni isolate P850 by NCCLS agar doubling dilution method; method in brief: as §1
[11] = tested on: Campylobacter coli; assay: Antibacterial activity against Campylobacter coli by NCCLS agar doubling dilution method
Method in brief: (§4)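 MICs by agar doubling dilution following the NCCLS (CLSI) Campylobacter Working Group procedure, applied to ampicillin- and amoxicillin-resistant isolates from UK chicken flocks (2000–2006). C. jejuni NCTC 11168 and C. coli NCTC 11366 served as control strains. Resistance was called at an ampicillin cutoff of 8 μg/ml. Other agents were judged against Enterobacteriaceae guidelines (BSAC, CLSI).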

[12] = tested on: Campylobacter jejuni; assay: Antibacterial activity against bla gene-negative and nitrocefin reaction-negative beta-lactamase harboring Campylobacter jejuni isolate P835 by NCCLS agar doubling dilution method; method in brief: as §1
[13] = tested on: Campylobacter jejuni; assay: Antibacterial activity against bla gene-positive and nitrocefin reaction-positive beta-lactamase harboring Campylobacter jejuni isolate P316 by NCCLS agar doubling dilution method; method in brief: as §2
[14] = tested on: Campylobacter jejuni; assay: Antibacterial activity against Campylobacter jejuni isolate P270 harboring blaOXA-61::cat gene by NCCLS agar doubling dilution method
[15] = tested on: Campylobacter coli; assay: Antibacterial activity against bla gene-positive and nitrocefin reaction-positive beta-lactamase harboring Campylobacter coli isolate P1826 by NCCLS agar doubling dilution method; method in brief: as §1
[16] = tested on: Campylobacter jejuni; assay: Antibacterial activity against bla gene-negative and nitrocefin reaction-negative beta-lactamase harboring Campylobacter jejuni isolate P1962 by NCCLS agar doubling dilution method; method in brief: as §1
[17] = tested on: Campylobacter jejuni; assay: Antibacterial activity against bla gene-positive and nitrocefin reaction-positive beta-lactamase harboring Campylobacter jejuni isolate P1730 by NCCLS agar doubling dilution method; method in brief: as §2
[18] = tested on: Campylobacter jejuni; assay: Antibacterial activity against Campylobacter jejuni by NCCLS agar doubling dilution method; method in brief: as §4
[19] = tested on: Campylobacter jejuni; assay: Antibacterial activity against bla gene-positive and nitrocefin reaction-positive beta-lactamase harboring Campylobacter jejuni isolate P305 by NCCLS agar doubling dilution method; method in brief: as §2
[20] = tested on: Campylobacter jejuni; assay: Antibacterial activity against bla gene-positive and nitrocefin reaction-positive beta-lactamase harboring Campylobacter jejuni isolate P1650 by NCCLS agar doubling dilution method; method in brief: as §1
[21] = tested on: Campylobacter coli; assay: Antibacterial activity against bla-positive and beta-lactamase-weakly positive Campylobacter coli isolate P1627 by NCCLS agar doubling dilution method; method in brief: as §2
[22] = tested on: Campylobacter jejuni; assay: Antibacterial activity against bla gene-negative and nitrocefin reaction-positive beta-lactamase harboring Campylobacter jejuni isolate P843 by NCCLS agar doubling dilution method; method in brief: as §1
[23] = tested on: Campylobacter jejuni; assay: Antibacterial activity against Campylobacter jejuni isolate P1093 harboring blaOXA-61::cat gene by NCCLS agar doubling dilution method; method in brief: as §3
[24] = tested on: Campylobacter jejuni; assay: Antibacterial activity against bla gene-positive and nitrocefin reaction-negative beta-lactamase harboring Campylobacter jejuni isolate P1698 by NCCLS agar doubling dilution method; method in brief: as §1
[25] = tested on: Campylobacter jejuni; assay: Antibacterial activity against bla gene-positive and nitrocefin reaction-negative beta-lactamase harboring Campylobacter jejuni NCTC 11168 by NCCLS agar doubling dilution method; method in brief: as §1
[26] = tested on: Campylobacter jejuni; assay: Antibacterial activity against bla gene-positive and nitrocefin reaction-positive beta-lactamase harboring Campylobacter jejuni isolate P285 by NCCLS agar doubling dilution method; method in brief: as §2

Row | Structure (SMILES) | MIC [1] [µg/mL] | MIC [2] [µg/mL] | MIC [3] [µg/mL] | MIC [4] [µg/mL] | MIC [5] [µg/mL] | MIC [6] [µg/mL] | MIC [7] [µg/mL] | MIC [8] [µg/mL] | MIC [9] [µg/mL] | MIC [10] [µg/mL] | MIC50 [11] [µg/mL] | MIC90 [11] [µg/mL] | MIC [12] [µg/mL] | MIC [13] [µg/mL] | MIC [14] [µg/mL] | MIC [16] [µg/mL] | MIC [17] [µg/mL] | MIC50 [18] [µg/mL] | MIC90 [18] [µg/mL] | MIC [19] [µg/mL] | further results
1 | CO[C@@]1(NC(=O)Cc2cccs2)C(=O)N2C(C(=O)O)=C(COC(N)=O)CS[C@@H]21 [CEFOXITIN] | 128 (≈ 299 µM) | 64 (≈ 150 µM) | 256 (≈ 599 µM) | 128 (≈ 299 µM) | 64 (≈ 150 µM) | 128 (≈ 299 µM) | 512 (≈ 1200 µM) | 512 (≈ 1200 µM) | 256 (≈ 599 µM) | 256 (≈ 599 µM) | 128 (≈ 299 µM) | > 256 | 256 (≈ 599 µM) | 128 (≈ 299 µM) | 32 (≈ 74.9 µM) | 256 (≈ 599 µM) | 256 (≈ 599 µM) | 128 (≈ 299 µM) | 256 (≈ 599 µM) | 128 (≈ 299 µM) | MIC [15]: 128 µg/mL (≈ 299 µM); MIC [20]: 128 µg/mL (≈ 299 µM); MIC [21]: 64 µg/mL (≈ 150 µM); MIC [22]: 256 µg/mL (≈ 599 µM); MIC [23]: 128 µg/mL (≈ 299 µM); MIC [24]: 128 µg/mL (≈ 299 µM); MIC [25]: 32 µg/mL (≈ 74.9 µM); MIC [26]: 256 µg/mL (≈ 599 µM)
2 | CO/N=C(\C(=O)N[C@@H]1C(=O)N2C(C(=O)O)=C(COC(N)=O)CS[C@H]12)c1ccco1 [CEFUROXIME] | 128 (≈ 302 µM) | 64 (≈ 151 µM) | 128 (≈ 302 µM) | 64 (≈ 151 µM) | 64 (≈ 151 µM) | 128 (≈ 302 µM) | 128 (≈ 302 µM) | 128 (≈ 302 µM) | 256 (≈ 603 µM) | 128 (≈ 302 µM) | 128 (≈ 302 µM) | 256 (≈ 603 µM) | 64 (≈ 151 µM) | 64 (≈ 151 µM) | 64 (≈ 151 µM) | 64 (≈ 151 µM) | 128 (≈ 302 µM) | 128 (≈ 302 µM) | 128 (≈ 302 µM) | 64 (≈ 151 µM) | MIC [15]: 64 µg/mL (≈ 151 µM); MIC [20]: 128 µg/mL (≈ 302 µM); MIC [21]: 64 µg/mL (≈ 151 µM); MIC [22]: 64 µg/mL (≈ 151 µM); MIC [23]: 128 µg/mL (≈ 302 µM); MIC [24]: 64 µg/mL (≈ 151 µM); MIC [25]: 32 µg/mL (≈ 75.4 µM); MIC [26]: 128 µg/mL (≈ 302 µM)
3 | CC(=O)OCC1=C(C(=O)O)N2C(=O)[C@@H](NC(=O)Cc3cccs3)[C@H]2SC1 [CEPHALOTHIN] | – | – | – | – | – | – | – | – | – | – | 256 (≈ 646 µM) | > 256 | – | – | – | – | – | > 256 | > 256 | – | –
4 | Cc1onc(-c2ccccc2Cl)c1C(=O)N[C@@H]1C(=O)N2[C@@H]1SC(C)(C)[C@@H]2C(=O)O [CLOXACILLIN] | 256 (≈ 587 µM) | 256 (≈ 587 µM) | 256 (≈ 587 µM) | 256 (≈ 587 µM) | > 256 | 512 (≈ 1170 µM) | 128 (≈ 294 µM) | 128 (≈ 294 µM) | 128 (≈ 294 µM) | 256 (≈ 587 µM) | 256 (≈ 587 µM) | > 256 | 256 (≈ 587 µM) | 256 (≈ 587 µM) | 128 (≈ 294 µM) | 256 (≈ 587 µM) | 256 (≈ 587 µM) | 256 (≈ 587 µM) | > 256 | 256 (≈ 587 µM) | MIC [11]: 256 µg/mL (≈ 587 µM); MIC [15]: 256 µg/mL (≈ 587 µM); MIC [20]: 256 µg/mL (≈ 587 µM); MIC [21]: 256 µg/mL (≈ 587 µM); MIC [22]: > 256 µg/mL; MIC [23]: 256 µg/mL (≈ 587 µM); MIC [24]: 128 µg/mL (≈ 294 µM); MIC [25]: 128 µg/mL (≈ 294 µM); MIC [26]: 256 µg/mL (≈ 587 µM)
5 | CC1(C)S[C@@H]2[C@H](NC(=O)[C@H](C(=O)O)c3ccsc3)C(=O)N2[C@H]1C(=O)O [TICARCILLIN] | 128 (≈ 333 µM) | 64 (≈ 166 µM) | 64 (≈ 166 µM) | 128 (≈ 333 µM) | 128 (≈ 333 µM) | 32 (≈ 83.2 µM) | 4 (≈ 10.4 µM) | 64 (≈ 166 µM) | 64 (≈ 166 µM) | 128 (≈ 333 µM) | 64 (≈ 166 µM) | 128 (≈ 333 µM) | 4 (≈ 10.4 µM) | 64 (≈ 166 µM) | 2 (≈ 5.2 µM) | < 4 | 32 (≈ 83.2 µM) | 64 (≈ 166 µM) | 128 (≈ 333 µM) | 128 (≈ 333 µM) | MIC [20]: 64 µg/mL (≈ 166 µM); MIC [21]: 64 µg/mL (≈ 166 µM); MIC [22]: 128 µg/mL (≈ 333 µM); MIC [23]: 8 µg/mL (≈ 20.8 µM); MIC [24]: 64 µg/mL (≈ 166 µM); MIC [25]: 2 µg/mL (≈ 5.2 µM); MIC [26]: 64 µg/mL (≈ 166 µM)
